Assay outcomes: PubChem, Broad Institute
Only some compounds are listed: those with a hit (about 2.9% of all), similar ones and a draw of the others.
Ecoli rRNA inh = reduced GFP signal of wild-type E. coli, primary screen, bacterial rRNA inhibitor project, GFP/RFP fluorescence, OD600, single point. E. coli WT GFP vs humanized-ribosome RFP mutants, 24 h; hits give low values; DMSO median 0, no signal -100. GFP signal change (wild-type ribosome), % (test concentration not listed). hit rate 1.6% among 350,000;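 active = significant combined selectivity score with lowered wild-type GFP, culture density cut under 30%, mutant RFP and density less affected; inactive = any of these conditions unmet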
PglD inh = C. jejuni PglD acetyltransferase inhibitors, primary screen, biochemical, DTNB colorimetric, single point. UDP-N-acetylbacillosamine N-acetyltransferase PglD (Campylobacter jejuni). purified PglD enzyme, DTNB colorimetric CoA detection. inhibition, % at 12.5 µM. hit rate 0.098% among 360,000; in the data active = inhibition above about 16%, passing the limit was not always enough
PGC1a acetyl inh = inhibitors of PGC1a acetylation signal, primary screen, cell-based, U2OS, AlphaScreen, inhibitor mode; AlphaScreen anti-acetyl-lysine; with virally co-expressed GCN5 acetyltransferase; AID 651687, 2012; hit rate 0.17% among 350,000; inhibition, % at 15.6 µM;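 active = every replicate shows inhibition of at least 40%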;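 also: 0% = neutral control wells and 100% = positive control wells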
Vif inh = HIV Vif self-association inhibitors, primary screen, imaging, HEK293T, single point; HEK293T cells, Vif self-association by quenched fluorescence, 24 h; inhibition, % at 7.49 µM; hit rate 0.35% among 340,000; in the data active = inhibition above about 50%, passing the limit was not always enough
FGF22 binding = binders of human FGF22 protein, primary screen, FGF22 synaptogenesis inhibitor project, biophysical, thermal shift, single point; hit rate 1.5% among 340,000; activity (Tm shift, normalised), % at 9.99 µM; recombinant FGF22 thermal shift, SYPRO orange fluorescence; percent of sucrose octasulfate shift, DMSO zero; Fibroblast growth factor 22 (Homo sapiens), Q9HCT0;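 active = mean Tm shift, scaled 0 neutral to 100 positive control, at about 1.3% or above, every replicate too, limit read from the data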
Target sequence (Q9HCT0 whole entry, looked up): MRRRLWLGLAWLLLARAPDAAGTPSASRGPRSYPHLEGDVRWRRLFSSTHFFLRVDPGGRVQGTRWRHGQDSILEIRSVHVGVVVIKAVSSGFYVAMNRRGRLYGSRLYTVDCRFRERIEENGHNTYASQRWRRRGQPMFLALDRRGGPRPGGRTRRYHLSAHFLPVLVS
Cneo AK release = Cryptococcus neoformans cell lysis inducers, primary screen, AK release luminescence, single concentration; C. neoformans lysis, adenylate kinase release luminescence, 4 h; normalised: neutral wells 0, clomiphene wells 100; lysis activity, % at 15 µM; hit rate 0.2% among 360,000;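 active = mean lysis activity across replicates of at least 80%, whatever share of replicates individually reach that level; inactive = mean lysis activity below 80%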
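Assay system: C. neoformans cells. Amount: yeast cell density of 5 × 10^6 cells/mL. Technique: AK luminescence. Buffer or medium: YPD. Times: static 4 h at 37 °C with compound, 1 h detection. Dosing: single-point compound dose. Read-out: lysis from increased AK signal.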
Numbers without * were called inactive; nt = no result shown.

SMILES	Ecoli rRNA inh	PglD inh	PGC1a acetyl inh	Vif inh	FGF22 binding	Cneo AK release
C[C@@H]1CN([C@@H](C)CO)S(=O)(=O)c2ccc(C3=CCCC3)cc2O[C@@H]1CN(C)CC1CCOCC1	6	nt	1	nt	nt	nt
CN(CCC#N)c1ccc(C=C(C#N)c2ccc(Br)cc2)cc1	10	nt	nt	-10	44*	nt
Cc1ccc(S(=O)(=O)N[C@@H]2CC[C@@H](CC(=O)NC3CCCCC3)O[C@H]2CO)cc1	0	1	5	nt	0	-3
COc1cccc(C(=O)Nc2ccc3[nH]ncc3c2)c1	-2	-4	18	-1	1	-15
O=C(Nc1scc(-c2ccccc2)c1C(=O)O)c1ccccc1Cl	-15	-1	7	-9	37*	-1
C[C@@H]1CCCCO[C@@H](CN(C)Cc2ccc(C(F)(F)F)cc2)[C@@H](C)CN([C@@H](C)CO)C(=O)c2cc(NS(=O)(=O)c3cn(C)cn3)ccc2O1	0	-3	3	nt	0	91*
COc1ccc(NC(=O)c2nc[nH]c2C(=O)N(C)CCO)cc1	14	-7	nt	16	43*	0
COc1ccc(/C=C/C(=O)Nc2ccccc2F)cc1S(=O)(=O)N1CCOCC1	-20*	2	-6	11	0	0
Cc1ccc(COc2ccc(/C=N/O)cc2)cc1	-16*	nt	nt	-2	0	nt
COc1cc(C(=O)Nc2ccc3ccccc3c2)cc(OC)c1OC	-25*	nt	nt	nt	0	nt
CC(=O)Nc1ccc2c(COC(=O)CC3Sc4ccccc4NC3=O)cc(=O)oc2c1 (stereo not drawn)	13	nt	1	-3	43*	nt
CC1CN(C)C(C)C/C1=N\Oc1ccc([N+](=O)[O-])cc1 (stereo not drawn)	2	7	nt	4	0	0
CO/N=C/C(C#N)c1ncc(C(F)(F)F)cc1Cl (stereo not drawn)	12	-1	-16	nt	0	-1
CC(C)Cn1c(N)c(C(=O)COC(=O)c2ccc(O)cc2)c(=O)n(C)c1=O	-21	nt	nt	2	0	nt
COc1ccccc1C#CC1=CC(=O)CC(C)(C)C1	-23*	-1	nt	-15	0	-1
CCNC(=O)C[C@H]1C=C[C@@H](NC(=O)C2CC2)[C@@H](CO)O1	2	0	-3	nt	0	0
O=C1CSCN1c1ccc(Cl)c(Cl)c1	-8	5	nt	-14	43*	-1
S=C(c1ccc(-c2ccc(Br)cc2)o1)N1CCOCC1	-30*	2	-5	-5	0	-1
O=C(CSc1nnnn1C1CCCC1)Nc1ccc(F)cc1	nt	7	-7	nt	nt	0
CC(=O)c1cccc(-c2ccnc3c2CC(C(=O)NCc2ccco2)O3)c1 (stereo not drawn)	-2	1	-52	54*	0	2
S=c1sc2c(Cl)ncnc2n1-c1ccccc1	-32	-2	64*	13	0	-1
C[C@H]1CN([C@@H](C)CO)C(=O)c2ccccc2-c2ccccc2CO[C@H]1CN(C)Cc1ccc(F)cc1	-6	4	-1	nt	0	0
CCCNC(=O)Nc1ccc2c(c1)C(=O)N(C)C[C@H](OC)[C@H](C)CN(C(=O)CC)[C@@H](C)CO2	2	3	1	nt	nt	0
Cc1ccccc1NC(=O)CN1CCN(C)CC1	7	-4	8	1	-1	2
CC(C)(O)C#Cc1ccc(C(=O)N2CCN(c3ccccc3)CC2)cc1	nt	nt	nt	-5	43*	nt
SMILES	Ecoli rRNA inh	PglD inh	PGC1a acetyl inh	Vif inh	FGF22 binding	Cneo AK release
CCOC(=O)COn1c(=O)c(-c2ccc(OC)cc2)[n+]([O-])c2ccccc21	9	-7	-4	-4	0	-1
O=C(CSc1nnnn1C1CCCCC1)Nc1ccc(F)cc1	14	nt	-3	0	43*	nt
COC(=O)C[C@@H]1C[C@@H]2c3cc(NC(=O)c4cccnc4)ccc3O[C@@H]2[C@H](CO)O1	3	3	3	nt	0	-3
COc1ccc(C(=O)Nc2nc3cc4c(cc3s2)OCCO4)c(OC)c1	7	nt	nt	78*	0	nt
Cc1ccnc(NC(=O)CN2C(=O)NC(C)(c3ccc4ccccc4c3)C2=O)c1 (stereo not drawn)	-3	-4	nt	0	-1	0
CCc1nnc(N/N=C/c2c(Cl)cccc2Cl)n1N	nt	4	64*	nt	nt	-2
CCCCN(C)CCCNC(=O)c1cn(CC)c2ccc(S(=O)(=O)N3CCc4ccccc4C3)cc2c1=O	-15	nt	nt	0	0	nt
COn1c(-n2nc(C)cc2C)nc2ccccc2c1=O	nt	-4	1	8	nt	91*
O=C(COc1ccc([N+](=O)[O-])cc1)NNC(=O)Nc1ccc([N+](=O)[O-])cc1	-19*	0	-1	-3	0	0
COc1ccc(C#Cc2cnc3c(c2)C(=O)N([C@H](C)CO)C[C@@H](C)[C@@H](CN(C)CC2CC2)O3)cc1	-2	nt	-7	nt	nt	nt
CN(C)C(=O)C[C@@H]1C=C[C@H](NS(=O)(=O)c2ccccc2)[C@@H](CO)O1	0	0	4	nt	nt	-2
Cc1ccc2nc(NC(=O)c3ccco3)sc2c1	nt	nt	11	3	nt	nt
CCc1ccc(S(=O)(=O)Nc2ccc(-c3nc4cccnc4s3)cc2)s1	-6	4	-3	1	0	0
Cc1nn2c(SCC(=O)c3cccs3)cc(C(C)(C)C)nc2c1-c1ccccc1	-30*	nt	nt	1	0	nt
COCC(=O)N1[C@H](CO)[C@@H](c2ccccc2)C12CN(C(=O)Cc1ccccn1)C2	12	nt	-4	nt	0	nt
CSc1ccccc1NC(=O)C1CC(c2c(F)cccc2Cl)=NO1 (stereo not drawn)	-25*	-2	-22	-15	0	1
CC=Cc1ccc2n(c1=O)C[C@@H]1[C@@H](CO)[C@H](C(=O)N3CCCCC3)N(Cc3ccccc3)[C@H]21 (mixture of isomers)	-3	2	4	nt	0	106*
CCCC(=O)Nc1ccc2c(c1)C(=O)N(C)C[C@H](OC)[C@H](C)CN(C(=O)c1cnccn1)[C@H](C)CO2	2	-2	6	nt	0	-2
Oc1ccc(-c2csc(-c3ccccc3)n2)cc1O	-34*	1	13	nt	0	5
